Published values from different studies.
Compare with care: the assays were run in different laboratories.
Target: Mitogen-activated protein kinase kinase kinase 9 (MAP3K9, Homo sapiens, UniProt P80192)

The remaining binding of CCS(=O)(=O)c1cc2cc(C[C@](O)(CC(C)(C)c3ccc(F)cc3C(N)=O)C(F)(F)F)[nH]c2cn1 is reported as 98% (cell-free assay, competition with immobilised ligand; 1 µM).
CCCCNc1ncc2c(-c3ccc(F)cc3)nn(C[C@H]3CC[C@H](N)CC3)c2n1 has an inhibition of 54.9% (target engagement in cells, inhibitor, chemoproteomics; 20 mM).
The remaining signal of Nc1ncnc2occ(-c3ccc(NC(=O)Nc4cc(C(F)(F)F)ccc4F)cc3)c12 is reported as 2% (cell-free assay, inhibitor; 20 µM).
With Cn1c(=O)n(-c2ccc(C(C)(C)C#N)cc2)c2c3cc(-c4cnc5ccccc5c4)ccc3ncc21 the remaining activity was 67% (enzyme activity, inhibitor; 10 µM).
For NS(=O)(=O)c1ccc(CNc2nc(Nc3cccc(NC(=O)N4CCCC4)c3)ncc2C2CC2)cc1, the remaining activity was 89% (enzyme activity, inhibitor, radiometric; 1 µM).
Cc1nc(N2CC[C@@H](O)C2)ncc1-c1cc(C(F)(F)F)cc2[nH]ncc12 gave a remaining binding of 100% (binding, competition with immobilised ligand; 1 µM).
For CCCS(=O)(=O)Nc1ccc(F)c(C(=O)c2c[nH]c3ncc(-c4ccc(Cl)cc4)cc23)c1F, the inhibition was less than 10% (enzyme activity, inhibitor; 1 µM).
O=C(O)c1cc(-c2ccc(C3CCNCC3)cc2)c2ccc(-c3ccc(C(F)(F)F)cc3)cc2c1 gave a remaining binding of 100% (cell-free assay, competition with immobilised ligand; 1 µM).
Oc1cccc(-c2nc(N3CCOCC3)c3oc4ncccc4c3n2)c1 gave a remaining signal of 103% (cell-free assay; 0.5 µM).
With O=C(O)[C@H]1[C@H](Cn2nnc3ccccc3c2=O)CC[C@@H]1C(=O)c1ccc(OCCC2CCOCC2)cc1 the remaining binding was 81% (cell-free assay, competition with immobilised ligand; 1 µM).
Cc1ccc(Nc2nccc(N(C)c3ccc4c(C)n(C)nc4c3)n2)cc1S(N)(=O)=O gave an inhibition of 92% (enzyme activity, inhibitor; 10 µM).
COc1cc(/C=C/C(=O)CC(=O)/C=C/c2ccc(O)c(OC)c2)ccc1O has an activity vs control of 14% (enzyme activity, inhibitor; 1 µM).
With CNC(=O)Nc1ccc2c(c1)[C@@]1(CC2)OC(=O)N(CC(=O)N(Cc2ccc(F)cc2)[C@@H](C)C(F)(F)F)C1=O the remaining binding was 100% (cell-free assay, competition with immobilised ligand; 1 µM).
O=C(NCCCNc1nc(Nc2cccc(NC(=O)N3CCCC3)c2)ncc1I)c1cccs1 has a remaining activity of 4% (enzyme activity, inhibitor, radiometric; 1 µM).
c1ccc(N2CCN(Cc3nc4ccccc4[nH]3)CC2)nc1 has a remaining binding of 100% (binding, competition with immobilised ligand; 1 µM).
COc1cc2ncnc(Nc3ccc(Oc4ccccc4)cc3C)c2cc1OC has an inhibition of 9% (enzyme activity, inhibitor; 1 µM).
With CNC(=O)c1cc(Oc2ccc(NC(=O)Nc3ccc(Cl)c(C(F)(F)F)c3)cc2)ccn1 the inhibition was 23% (enzyme activity, inhibitor; 10 µM).
The inhibition of CCOc1cc(-c2nncn2C)ccc1Nc1ncc2cc(C)nc(NCC(C)(C)C)c2n1 is reported as 38% (enzyme activity, inhibitor, FRET; 1 µM).
c1cc(CN2CCOCC2)cc(Nc2nccc(NCCc3cnc[nH]3)n2)c1 has a remaining activity of 73% (enzyme activity, inhibitor, radiometric; 1 µM).
With COc1cc2c(Nc3ccc(Br)cc3F)ncnc2cc1OCC1CCN(C)CC1 the remaining signal was 96.1% (cell-free assay; 0.5 µM).
For NS(=O)(=O)c1ccc(CNc2nc(Nc3cccc(CN4CCOCC4)c3)ncc2C2CC2)cc1, the remaining activity was 72% (enzyme activity, inhibitor, radiometric; 1 µM).
With C=CC(=O)Nc1cc(Nc2nccc(Nc3cc(Cl)c(F)cc3C(C)(C)O)n2)c(OC)cc1N1CC[C@@H](N(C)C)C1 the inhibition was 33% (enzyme activity, inhibitor; 1 µM).
With NS(=O)(=O)c1ccc(CNc2ccnc(Nc3cccc(NC(=O)N4CCCC4)c3)n2)cc1 the remaining activity was 86% (enzyme activity, inhibitor, radiometric; 1 µM).
C[C@H](c1ccnc(Nc2nc3ccc(-c4cc(N(C)C)ncn4)cc3[nH]2)c1)N1CCN(C(=O)CC(F)(F)F)CC1 gave a remaining binding of 100% (cell-free assay, competition with immobilised ligand; 0.1 µM).
The remaining activity of c1cc(CN2CCOCC2)cc(Nc2ncc(C3CC3)c(NCCc3c[nH]cn3)n2)c1 is reported as 7% (enzyme activity, inhibitor, radiometric; 1 µM).
CN(C)CC#Cc1ccc(OCCCc2sc(N3CCc4cccc(C(=O)Nc5nc6ccccc6s5)c4C3)nc2C(=O)O)c(F)c1 gave a remaining binding of 92% (cell-free assay, competition with immobilised ligand; 1 µM).
The remaining activity of Cc1nn(CC(F)(F)F)cc1Nc1nccc(NCCc2cnc[nH]2)n1 is reported as 77% (enzyme activity, inhibitor, radiometric; 1 µM).
With Cc1ccc(C(=O)NCc2ccsc2)cc1C#Cc1cn(C(C)C)c2ncnc(N)c12 the activity vs control was 25% (enzyme activity, inhibitor; 1 µM).
For O=C(NCCCNc1nc(Nc2cccc(CN3CCOCC3)c2)ncc1C1CC1)C1CCC1, the remaining activity was 19% (enzyme activity, inhibitor, radiometric; 1 µM).
With N#CCCc1ccc2c(c1)-c1[nH]c3ccc([N+](=O)[O-])cc3c1CC(=O)N2 the remaining signal was 18.2% (cell-free assay; 0.5 µM).
